# Measured values taken from paper PMC9924077 (Cell stem cell, 2022).
# Experiments:
# [1] = risk of TdP arrhythmia at clinical exposures; cited from earlier work
# DCM and HCM hiPSC-CMs = type: cell-based, human; details: for asystole safety margin versus isogenic control: DCM RBM20 p.R634Q and PLN p.R14del, HCM MYBPC3 p.R943X and TPM1 p.K37E versus isogenic control hiPSC-CMs; for Torsadogenic safety margin in DCM and HCM hiPSC-CMs versus isogenic control: DCM and HCM lines versus HD.15S1 isogenic control
# In short: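 Cells were HCM (TPM1, MYBPC3) and DCM (TNNT2, RBM20, PLN) hiPSC-CMs made by Cas9/ssODN knock-in and Sanger-verified, plus isogenic control. They were plated at 25,000/well for ≥4 days, dye-loaded with VF2.1.Cl/Hoechst for 50 min at 37°C, exposed to drug for 15 min at 37°C, and imaged at 33 Hz for 10 s. Design: 8 doses, 3 differentiation batches × 3 technical repeats. CNN arrhythmic/asystolic probability was fitted by binomial glm against log dose, with EC50 and 95% CI.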
# hiPSC-CMs = type: cell-based, human; details: for apparent risk in this study compared with actual clinical practice: hiPSC-CMs, Torsadogenic safety margin
# [2] = test system: hiPSC-derived cardiomyocytes; details: tested at concentrations exceeding 100 times the free Cmax; cited from earlier work
# [3] = healthy donor hiPSC-CMs, 8 concentrations
Compound,CiPA TdP risk classification [1],asystole safety margin versus isogenic control (DCM and HCM hiPSC-CMs),apparent risk in this study compared with actual clinical practice (hiPSC-CMs),further results
"Cc1nccn1CC1CCc2c(c3ccccc3n2C)C1=O (stereo not drawn) [ondansetron, Ondansetron]",intermediate,,,
"CN(CCOc1ccc(NS(C)(=O)=O)cc1)CCc1ccc(NS(C)(=O)=O)cc1 [dofetilide, Dofetilide]",,heightened propensity to cause asystole,,
"COc1ccccc1OCC(O)CN1CCN(CC(=O)Nc2c(C)cccc2C)CC1 (stereo not drawn) [ranolazine, Ranolazine]",low-no risk,,riskier,
"CC(C)COCC(CN(Cc1ccccc1)c1ccccc1)N1CCCC1 (stereo not drawn) [bepridil, Bepridil]",high-risk,,appeared less,response in hiPSC-derived cardiomyocytes in previous studies [2]: non-arrhythmic responses
"O=C(CCCN1CC=C(n2c(=O)[nH]c3ccccc32)CC1)c1ccc(F)cc1 [droperidol, Droperidol]",intermediate risk,heightened propensity to cause asystole,riskier,Torsadogenic safety margin in DCM and HCM hiPSC-CMs versus isogenic control (DCM and HCM hiPSC-CMs): trended towards increased risk
"COC(=O)C1=C(C)NC(C)=C(C(=O)OC)C1c1ccccc1[N+](=O)[O-] [nifedipine, Nifedipine]",,,,"asystole (probability of asystole class, CNN) versus dose (hiPSC-CMs; [3]): dose-dependent induction of asystole"
"Cc1cccc(C)c1OCC(C)N (stereo not drawn) [mexiletine, Mexiletine]",low-no risk,,riskier,
"CCCCCCCN(CC)CCCC(O)c1ccc(NS(C)(=O)=O)cc1 (stereo not drawn) [ibutilide, Ibutilide]",high,heightened propensity to cause asystole,,"arrhythmia probability (CNN) versus dose (hiPSC-CMs; [3]): continuous, dose-dependent increase in arrhythmia probability; Torsadogenic safety margin in DCM and HCM hiPSC-CMs versus isogenic control (DCM and HCM hiPSC-CMs): trended towards increased risk"
